Measured values published in ChEMBL document CHEMBL1128420, “Novel steroidal inhibitors of human cytochrome P45017 alpha (17 alpha-hydroxylase-C17,20-lyase): potential agents for the treatment of prostatic cancer” (J Med Chem, 1995).

Legend:
[1] = target: T1, Steroid 17-alpha-hydroxylase/17,20 lyase (Homo sapiens, UniProt P05093); assay: Ability to inhibit the Steroid 17-alpha-hydroxylase/17,20 lyase enzyme by 50%.
T1 sequence (P05093 whole entry): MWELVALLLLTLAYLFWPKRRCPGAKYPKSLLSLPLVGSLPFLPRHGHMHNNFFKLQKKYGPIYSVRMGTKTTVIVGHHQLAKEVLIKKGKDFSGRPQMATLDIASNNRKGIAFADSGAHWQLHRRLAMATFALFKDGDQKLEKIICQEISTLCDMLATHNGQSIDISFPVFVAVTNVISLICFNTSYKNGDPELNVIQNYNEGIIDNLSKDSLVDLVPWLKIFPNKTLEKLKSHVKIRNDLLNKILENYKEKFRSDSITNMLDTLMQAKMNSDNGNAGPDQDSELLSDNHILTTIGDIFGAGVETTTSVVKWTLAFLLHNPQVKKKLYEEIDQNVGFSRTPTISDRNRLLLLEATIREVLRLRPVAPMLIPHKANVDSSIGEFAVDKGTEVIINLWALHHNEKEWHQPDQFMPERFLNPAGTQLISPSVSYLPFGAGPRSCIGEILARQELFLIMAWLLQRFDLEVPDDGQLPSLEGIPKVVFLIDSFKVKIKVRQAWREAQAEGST

[2] = target: T1, Steroid 17-alpha-hydroxylase/17,20 lyase; assay: Ability to inhibit the C17,20-lyase enzyme by 50% using 17-alpha-hydroxyprogesterone as substrate.
Aromatase = target: T2, Aromatase (Homo sapiens, UniProt P11511); assay: Inhibition of Cytochrome P450 19A1
T2 sequence (P11511 whole entry): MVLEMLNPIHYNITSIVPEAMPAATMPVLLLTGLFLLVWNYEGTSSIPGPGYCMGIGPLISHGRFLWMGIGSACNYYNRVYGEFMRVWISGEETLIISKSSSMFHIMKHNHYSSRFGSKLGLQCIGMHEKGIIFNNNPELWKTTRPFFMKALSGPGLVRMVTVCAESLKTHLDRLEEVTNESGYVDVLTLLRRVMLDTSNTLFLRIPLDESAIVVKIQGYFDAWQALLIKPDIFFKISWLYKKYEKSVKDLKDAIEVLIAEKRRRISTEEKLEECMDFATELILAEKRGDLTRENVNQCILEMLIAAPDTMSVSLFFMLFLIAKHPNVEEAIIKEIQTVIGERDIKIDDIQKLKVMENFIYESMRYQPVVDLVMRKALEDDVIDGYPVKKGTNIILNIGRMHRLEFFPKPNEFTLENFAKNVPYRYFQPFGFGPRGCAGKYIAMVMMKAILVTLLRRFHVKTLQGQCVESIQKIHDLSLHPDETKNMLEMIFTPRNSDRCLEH
In short: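 Aromatase from the microsomal fraction of human placenta.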

[3] = Inhibition of Steroid 5-alpha-reductase; parameters: species or system Homo sapiens
In short: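 Testosterone 5α-reductase from human benign prostatic tissue.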

SMILES | IC50 [1] | IC50 [2] | IC50 (Aromatase) | IC50 [3]
C[C@]12CC[C@H](O)CC1=CCC1C2CC[C@@]2(C)C1CC[C@@H]2c1cccnc1 (some centres not stated) | 47 nM | 23 nM |  | 
C[C@]12CCC(O)CC1=CCC1C2CC[C@]2(C)C(Cc3ccccn3)=CCC12 (some centres not stated) | > 10000 nM | > 10000 nM |  | 
C[C@]12CC[C@H](O)CC1=CC[C@@H]1[C@@H]2CC[C@]2(C)C(c3ccccn3)=CC[C@@H]12 | 270 nM | 76 nM | > 20000 nM | 
C[C@]12CCC(=O)C=C1CCC1C2CC[C@]2(C)C(c3cccnc3)=CCC12 (some centres not stated) |  |  | 1800 nM | 10000 nM
C[C@]12CCC(Oc3c(F)c(F)c(C(F)(F)F)c(F)c3F)=CC1=CCC1C2CC[C@]2(C)C(c3cccnc3)=CCC12 (some centres not stated) | > 10000 nM | > 10000 nM |  | 
C[C@]12CCC(=O)C=C1CCC1C2C(=O)C[C@]2(C)C(c3cccnc3)=CCC12 (some centres not stated) | 13 nM | 2.9 nM |  | 
C[C@]12CC[C@H](O)CC1=CC[C@@H]1[C@@H]2CC[C@]2(C)C(c3ccncc3)=CC[C@@H]12 | 4000 nM | 1000 nM | > 20000 nM | 
C[C@]12CCC3C(CC=C4C[C@@H](O)CC[C@@]43C)C1CCC2c1ccncc1 (single isomer, unassigned) | 160 nM | 53 nM |  | 
C[C@]12CC[C@H](O)CC1=CC[C@@H]1[C@@H]2CC[C@]2(C)C(c3cccnc3)=CC[C@@H]12 [ABIRATERONE] |  |  | > 20000 nM | > 50000 nM
C[C@]12CCC3C(CC[C@H]4CC(=O)CC[C@]34C)C1CC=C2c1cccnc1 (some centres not stated) | 4.7 nM | 3 nM |  | 
